The text below walks through data of ChEMBL document CHEMBL2439964, “Identification of a series of 1,3,4-trisubstituted pyrazoles as novel hepatitis C virus entry inhibitors” (Bioorg Med Chem Lett, 2013).

Activity calls are given as the source filed them. No cut-off for these calls is given here. A value given as a limit tells only on which side of the number the result lay.

Data set [1] has as its system Vesicular stomatitis virus. As to the kind of experiment: Antiviral activity against Vesicular stomatitis virus pseudoparticle expressing glycoprotein assessed as inhibition of pseudoparticles entry into human Huh-H1 cells after 2 days by luciferase reporter gene assay. It counts as functional, organism-based.
A short description of data set [2]: Cytotoxicity against human Huh-H1 cells. It counts as cell-based.
A short description of data set [3]: Selectivity index, ratio of CC50 for human HuH7 cells to EC50 for cell culture derived HCV. More on the design: species or system Huh-7. In outline: (§1)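 Naïve Huh-7 cells in 384-well plates were given serially diluted compound, then infected with cell culture-derived HCV (HCVcc) at MOI 1. Live cells were analysed 72 h post-infection. EC50 came from 10-point dose-response in duplicate with quadruplicate measurements, or 5-point in duplicate for one series. CC50 came from automated per-well cell counts. SI = CC50/EC50.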

In data set [4] the test system is Hepatitis C virus. As to the kind of experiment: Antiviral activity against cell culture derived HCV infected in human HuH7 cells assessed as inhibition of viral replication after 72 hrs. Type of data set: functional, organism-based, Hepacivirus hominis. The following applies: Huh-7, 72 h. A digest of the protocol: as §1
Data set [5] is described as follows: Cytotoxicity against human HuH7 cells. It counts as cell-based, Huh-7. A digest of the protocol: as §1
Data set [6] concerns Hepatitis C virus. The data set is described as follows: Antiviral activity against HCV genotype-1 pseudoparticle expressing envelope protein E1 and E2 assessed as inhibition of pseudoparticles entry into human Huh-H1 cells after 2 days by luciferase reporter gene assay. It counts as functional, organism-based, Hepacivirus hominis. The following applies: genotype 1, Huh-H1, 48 h.

Turning to `CCCCCNc1nc(Nc2ccc([N+](=O)[O-])cc2)nc(OCC(F)(F)F)n1`, in data set [1], the inhibition result is “inactive”. In data set [2], this compound registered a cytotoxic concentration (CC50) above 25000 nM.
As to `CN1CCN(CCNCc2cn(-c3ccc(C(F)(F)F)cc3)nc2-c2ccc(C(F)(F)F)cc2)CC1`, the “Ratio CC50/EC50” value in data set [3] came to 3.1. In addition, the EC50 in data set [4] turned out to be 490 nM. Also, in data set [5], the CC50 was determined as 1500 nM.
`Cc1ccccc1-c1nn(-c2ccc(Cl)cc2)cc1CNCCN1CCN(C)CC1`: the “Ratio CC50/EC50” value in data set [3] is 26. For the same compound, the EC50 in data set [4] worked out at 650 nM. In data set [5], this compound yielded a CC50 of 17000 nM.
On the same counts, the results for `CN1CCN(CCNCc2cn(-c3ccc(F)cc3F)nc2-c2ccc(N(C)C)cc2)CC1` are above 15, 1300 nM and above 20000 nM.
Regarding `Cc1ccccc1-c1nn(-c2cccc(Cl)c2)cc1CNCCN1CCN(C)CC1`, the “Ratio CC50/EC50” value in data set [3] is listed as 16. In addition, the EC50 in data set [4] was 1000 nM. The CC50 in data set [5] was found to be 16000 nM.
On to `CN1CCN(CCNCc2cn(-c3ccc(C(F)(F)F)cc3)nc2-c2ccc(Cl)cc2)CC1`, for which the “Ratio CC50/EC50” value in data set [3] turned out to be 8.4. Besides, the EC50 in data set [4] is 360 nM. In addition, it took 3000 nM to reach half-maximal cytotoxicity in data set [5] (CC50).
On the same counts, the results for `CN1CCN(CCCNCc2cn(-c3ccc([N+](=O)[O-])cc3)nc2-c2ccc(OC(F)(F)F)cc2)CC1` are 4.6, 340 nM and 1600 nM.
In the case of `CN1CCN(CCNCc2cn(-c3ccc(F)cc3F)nc2-c2ccc(Cl)cc2)CC1`, the “Ratio CC50/EC50” value in data set [3] is reported as 50. Besides, the inhibition entry in data set [1] was “inactive”. Besides, the EC50 amounted to 380 nM in data set [4] and 1900 nM in data set [6]. Further, the cytotoxic concentration (CC50) was 19000 nM in data set [5] and 9100 nM in data set [2].
With `Cc1ccccc1-c1nn(-c2cc(F)ccc2F)cc1CNCCN1CCN(C)CC1`, the “Ratio CC50/EC50” value in data set [3] is reported as above 8. Also, the EC50 in data set [4] is 2500 nM. The CC50 in data set [5] is above 20000 nM.
With `Cc1ccccc1-c1nn(-c2ccc(C(F)(F)F)cc2)cc1CNCCN1CCN(C)CC1`, in data set [3], the “Ratio CC50/EC50” value came to 24. The EC50 in data set [4] was determined as 460 nM. The compound also yielded a CC50 in data set [5] of 11000 nM.
As for `Cc1ccccc1-c1nn(-c2ccc(F)cc2F)cc1CNCCCN(C)C`, the “Ratio CC50/EC50” value in data set [3] was above 3. Moreover, the inhibition entry in data set [1] is “inactive”. For the same compound, the half-maximal effective concentration (EC50) in data set [4] is 6700 nM; in data set [6] it was 6100 nM. The CC50 was above 20000 nM in data set [5] and above 25000 nM in data set [2].
Regarding `CN1CCN(CCNCc2cn(-c3ccc(F)cc3F)nc2C(C)(C)C)CC1`, the “Ratio CC50/EC50” value in data set [3] is above 1.8. Moreover, the EC50 in data set [4] came to 11000 nM. Also, the CC50 in data set [5] is above 20000 nM.
The corresponding values for `Cc1ccccc1-c1nn(-c2ccc(F)cc2F)cc1CN1CCC(N2CCCCC2)CC1` are above 2.7, 7500 nM and above 20000 nM.
As for `CCN(CC)CCCNCc1cn(-c2ccc(F)cc2F)nc1-c1ccccc1C`, the “Ratio CC50/EC50” value in data set [3] was above 4.6. Further, the EC50 in data set [4] turned out to be 4300 nM. The CC50 in data set [5] was above 20000 nM.
The corresponding values for `CN1CCN(CCNCc2cn(-c3ccc([N+](=O)[O-])cc3)nc2-c2ccc(C(F)(F)F)cc2)CC1` are 29, 110 nM and 3200 nM.
For the compound `Cc1ccccc1-c1nn(-c2ccccc2Cl)cc1CNCCN1CCN(C)CC1`, the “Ratio CC50/EC50” value in data set [3] is above 5.3. In addition, the EC50 in data set [4] worked out at 3800 nM. This compound yielded a cytotoxic concentration (CC50) in data set [5] above 20000 nM.
`CN1CCN(CCNCc2cn(-c3ccc(C(F)(F)F)cc3)nc2-c2ccc(OC(F)(F)F)cc2)CC1`: the “Ratio CC50/EC50” value in data set [3] was determined as 6.9. Besides, the EC50 in data set [4] turned out to be 440 nM. In data set [5], this compound had a CC50 of 3000 nM.
The corresponding values for `Cc1ccccc1-c1nn(-c2ccc(F)cc2F)cc1CNCCN1CCN(C)CC1` are above 7.2, 2800 nM and above 20000 nM.
The corresponding values for `Cc1ccccc1-c1nn(-c2ccc(F)cc2F)cc1CNCCN1CCCCC1` are above 1, 20000 nM and above 20000 nM.
On the same counts, the results for `CCCN1CCC(CNCc2cn(-c3ccc(F)cc3F)nc2-c2ccccc2C)CC1` are above 8.8, 2300 nM and above 20000 nM.
As for `CCCN1CCC(CNCc2cn(-c3ccc([N+](=O)[O-])cc3)nc2-c2ccc(C(F)(F)F)cc2)CC1`, the “Ratio CC50/EC50” value in data set [3] is given as 15. In data set [4], the EC50 came out at 150 nM. Moreover, half-maximal cytotoxicity in data set [5] (CC50) was put at 2300 nM.
As for `Cc1ccccc1-c1nn(-c2ccc(Br)cc2)cc1CNCCN1CCN(C)CC1`, the “Ratio CC50/EC50” value in data set [3] is given as 8. For the same compound, in data set [4], the EC50 amounted to 1200 nM. Also, the CC50 in data set [5] was 9600 nM.
